The results in this text go back to ChEMBL document CHEMBL1255207, “Pyrazolobenzodiazepines: part I. Synthesis and SAR of a potent class of kinase inhibitors” (Bioorg Med Chem Lett, 2010).

Calls of active or inactive are those of the source. The calls are words filed in the database; no cut-off is given here.

The subject of data set [1] is SW480. In words: Cytotoxicity against human SW480 cells by MTT assay. It is filed as functional, cell-based. The method in brief:
(§1)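 Antiproliferative IC50 was measured in human tumor lines: H460a (lung), HCT116, RKO and SW480 (colon), and MDA-MB435 (breast). Values are the mean of duplicate wells.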

Data set [2] deals with Cyclin-dependent kinase 2/cyclin E (Homo sapiens, UniProt P24941). In words: Inhibition of CDK2-cyclin E. It is filed as protein-complex assay. The method in brief: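 CDK2 was paired with cyclin E1. IC50 came from at least two replicates at each concentration.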
In data set [3] the test system is CDK1-cyclin B (Homo sapiens). In words: Inhibition of CDK1-cyclin B.
Data set [4] addresses CDK4-cyclin D1 (Homo sapiens). Nature of the data set: Inhibition of CDK4-cyclin D1.
The subject of data set [5] is HCT-116. In words: Cytotoxicity against human HCT116 cells by MTT assay. It is filed as functional, cell-based. A digest of the protocol:
as §1
(In general: Tetrazolium dyes change colour on reduction, which living cells bring about.)

The target in data set [6] is Focal adhesion kinase 1 (Homo sapiens, UniProt Q05397). Nature of the data set: Inhibition of FAK.
In data set [7] the target is Proto-oncogene tyrosine-protein kinase Src (Homo sapiens, UniProt P12931). Nature of the data set: Inhibition of Src.
In data set [8] the target is Vascular endothelial growth factor receptor 2 (Homo sapiens, UniProt P35968). Nature of the data set: Inhibition of KDR.
Data set [9] is described as follows: Inhibition of FGFR.
Data set [10] is described as follows: Inhibition of PDGFR.
Data set [11] deals with Epidermal growth factor receptor (Homo sapiens, UniProt P00533). Nature of the data set: Inhibition of EGFR.
Data set [12] has as its system NCI-H460. In words: Cytotoxicity against human H460a cells by MTT assay. The class given is functional, cell-based. The method in brief: as §1
The subject of data set [13] is RKO. In words: Cytotoxicity against human RKO cells by MTT assay. It is filed as functional, cell-based. A digest of the protocol: as §1
For data set [14], the system named is MDA-MB-435. In words: Cytotoxicity against human MDA-MB-435 cells by MTT assay. It is filed as functional, cell-based. The method in brief:
as §1

In data set [15] the test system is SW480. Nature of the data set: Antitumor activity against human SW480 cells xenografted in mouse assessed as inhibition of tumor growth at 3.125 mg/kg, po bid for 20 days. The class given is functional. The conditions noted are these: SW480, 480 h. The method in brief:
(§2)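 SW480 tumor-bearing nude mice dosed per os by gavage (0.2 ml/animal) twice daily for 20 days at 3.125, 1.56 and 0.78 mg/kg, with vehicle b.i.d. control. Tumor growth was followed over days post-implant and expressed as %T/C and % inhibition, with p values. Body weight change was tracked over the study.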
(In general: A xenograft is tissue or cells of one species grown in another, often human tumour cells in immunodeficient mice.)

Data set [16] relates to SW480. In words: Antitumor activity against human SW480 cells xenografted in mouse assessed as inhibition of tumor growth at 1.56 mg/kg, po bid for 20 days. The class given is functional. To be noted: SW480, 480 h. A digest of the protocol: as §2
Data set [17] concerns NCI-H460. Nature of the data set: Antitumor activity against human H460 cells xenografted in mouse assessed as inhibition of tumor growth administered as po bid for 20 days. It is filed as functional, organism-based.
The test system of data set [18] is LOX. Nature of the data set: Antitumor activity against human LOX cells xenografted in mouse assessed as inhibition of tumor growth administered as po bid for 20 days. The class given is functional, organism-based.
The test system of data set [19] is LoVo. In words: Antitumor activity against human LoVo cells xenografted in mouse assessed as inhibition of tumor growth administered as po bid for 20 days. It is filed as functional, organism-based.
Data set [20] has as its system A549. Nature of the data set: Antitumor activity against human A549 cells xenografted in mouse assessed as inhibition of tumor growth administered as po bid for 20 days. The class given is functional, organism-based.
The subject of data set [21] is Mus musculus. Nature of the data set: Toxicity in human SW480 cells xenografted mouse assessed as mortality at 0.78 to 3.125 mg/kg, po bid for 20 days. The conditions noted are these: in vivo, 480 h. It is filed as organism-based. The arrangement: dose 0.78-3.125 mg/kg, route oral. A digest of the protocol: (§3)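 SW480 tumour-bearing nude mice were dosed by oral gavage (0.2 ml/animal) at 3.125, 1.56 or 0.78 mg/kg b.i.d. for 20 days, against a vehicle b.i.d. group. Animals were watched for drug-related toxicity, with body weight and tumour growth followed over days after tumour cell implant.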

The subject of data set [22] is Mus musculus. In words: Toxicity in human SW480 cells xenografted mouse assessed as overt signs at 0.78 to 3.125 mg/kg, po bid for 20 days. The class given is organism-based. The arrangement: dose 0.78-3.125 mg/kg, route oral. To be noted: in vivo, 480 h. The method in brief:
as §3

In data set [23] the test system is Mus musculus. In words: Toxicity in human SW480 cells xenografted mouse assessed as body weight gain at 0.78 to 3.125 mg/kg, po bid for 20 days. The class given is organism-based. To be noted: in vivo, 480 h. Also noted: dose 0.78-3.125 mg/kg, route oral. A digest of the protocol: as §2
Data set [24] concerns the target CDK1-cyclin A1 (Homo sapiens). In words: Inhibition of CDK1-cyclin A1.
Data set [25] has as its target CDK4-cyclin D1 (Homo sapiens). In words: Inhibition of CDK4/Cyclin D1.

Epidermal growth factor receptor, sequence (P00533 whole entry): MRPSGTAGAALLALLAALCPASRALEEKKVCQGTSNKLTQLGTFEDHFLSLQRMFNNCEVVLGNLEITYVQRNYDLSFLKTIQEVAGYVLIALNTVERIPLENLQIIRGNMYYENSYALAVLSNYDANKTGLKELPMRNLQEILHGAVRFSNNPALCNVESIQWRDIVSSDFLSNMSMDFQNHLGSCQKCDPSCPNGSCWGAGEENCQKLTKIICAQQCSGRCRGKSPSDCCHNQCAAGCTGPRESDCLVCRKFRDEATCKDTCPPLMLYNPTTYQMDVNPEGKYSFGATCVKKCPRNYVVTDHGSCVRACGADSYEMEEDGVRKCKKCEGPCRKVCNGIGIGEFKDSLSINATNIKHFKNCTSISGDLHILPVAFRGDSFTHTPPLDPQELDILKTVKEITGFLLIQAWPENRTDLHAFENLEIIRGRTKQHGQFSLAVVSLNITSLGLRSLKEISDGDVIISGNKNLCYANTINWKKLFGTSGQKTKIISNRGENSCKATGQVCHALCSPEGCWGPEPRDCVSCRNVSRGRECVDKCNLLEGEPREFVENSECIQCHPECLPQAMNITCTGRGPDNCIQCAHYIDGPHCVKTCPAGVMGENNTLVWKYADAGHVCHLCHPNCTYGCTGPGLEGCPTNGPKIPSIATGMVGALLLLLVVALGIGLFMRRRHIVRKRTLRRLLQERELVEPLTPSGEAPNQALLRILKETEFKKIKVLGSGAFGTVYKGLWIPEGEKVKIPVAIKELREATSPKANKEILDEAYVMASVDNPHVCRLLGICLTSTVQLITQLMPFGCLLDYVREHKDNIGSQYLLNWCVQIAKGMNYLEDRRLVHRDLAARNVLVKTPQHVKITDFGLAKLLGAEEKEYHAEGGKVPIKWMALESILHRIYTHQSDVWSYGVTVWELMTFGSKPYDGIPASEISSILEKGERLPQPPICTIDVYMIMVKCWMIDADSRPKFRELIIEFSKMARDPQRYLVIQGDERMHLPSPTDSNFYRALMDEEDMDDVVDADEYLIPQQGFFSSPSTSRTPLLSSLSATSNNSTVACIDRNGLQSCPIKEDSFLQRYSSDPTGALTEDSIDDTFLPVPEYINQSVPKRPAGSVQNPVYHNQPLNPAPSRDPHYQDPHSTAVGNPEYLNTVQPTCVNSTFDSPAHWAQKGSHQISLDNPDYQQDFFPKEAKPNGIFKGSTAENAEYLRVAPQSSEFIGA
Focal adhesion kinase 1, sequence (Q05397 whole entry): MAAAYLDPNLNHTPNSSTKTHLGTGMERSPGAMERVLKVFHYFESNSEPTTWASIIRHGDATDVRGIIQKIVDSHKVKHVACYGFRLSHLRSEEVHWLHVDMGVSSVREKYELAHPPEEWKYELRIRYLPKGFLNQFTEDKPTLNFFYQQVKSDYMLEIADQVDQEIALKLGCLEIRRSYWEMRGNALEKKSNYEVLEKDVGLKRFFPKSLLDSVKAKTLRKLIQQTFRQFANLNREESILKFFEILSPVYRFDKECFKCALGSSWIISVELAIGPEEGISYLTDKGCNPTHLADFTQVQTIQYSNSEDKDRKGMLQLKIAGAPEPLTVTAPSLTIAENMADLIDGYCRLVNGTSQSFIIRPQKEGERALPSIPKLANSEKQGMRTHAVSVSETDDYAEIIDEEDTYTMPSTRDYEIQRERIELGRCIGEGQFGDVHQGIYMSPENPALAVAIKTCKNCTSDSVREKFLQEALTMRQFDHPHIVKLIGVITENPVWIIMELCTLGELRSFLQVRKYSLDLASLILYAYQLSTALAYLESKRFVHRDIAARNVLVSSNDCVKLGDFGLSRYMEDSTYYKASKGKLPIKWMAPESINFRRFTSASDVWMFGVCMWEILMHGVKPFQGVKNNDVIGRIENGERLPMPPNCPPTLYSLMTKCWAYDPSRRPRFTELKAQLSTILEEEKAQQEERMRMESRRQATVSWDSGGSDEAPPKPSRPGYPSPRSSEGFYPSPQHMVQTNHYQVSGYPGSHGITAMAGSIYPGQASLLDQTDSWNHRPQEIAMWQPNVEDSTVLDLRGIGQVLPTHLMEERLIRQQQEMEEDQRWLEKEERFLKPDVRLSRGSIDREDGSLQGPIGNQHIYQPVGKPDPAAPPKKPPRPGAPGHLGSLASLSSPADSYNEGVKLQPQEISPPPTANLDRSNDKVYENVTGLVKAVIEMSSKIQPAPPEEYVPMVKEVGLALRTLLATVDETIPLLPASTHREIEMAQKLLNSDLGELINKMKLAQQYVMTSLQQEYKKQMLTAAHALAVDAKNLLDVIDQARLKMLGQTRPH
Proto-oncogene tyrosine-protein kinase Src, sequence (P12931 2-536 limits assumed): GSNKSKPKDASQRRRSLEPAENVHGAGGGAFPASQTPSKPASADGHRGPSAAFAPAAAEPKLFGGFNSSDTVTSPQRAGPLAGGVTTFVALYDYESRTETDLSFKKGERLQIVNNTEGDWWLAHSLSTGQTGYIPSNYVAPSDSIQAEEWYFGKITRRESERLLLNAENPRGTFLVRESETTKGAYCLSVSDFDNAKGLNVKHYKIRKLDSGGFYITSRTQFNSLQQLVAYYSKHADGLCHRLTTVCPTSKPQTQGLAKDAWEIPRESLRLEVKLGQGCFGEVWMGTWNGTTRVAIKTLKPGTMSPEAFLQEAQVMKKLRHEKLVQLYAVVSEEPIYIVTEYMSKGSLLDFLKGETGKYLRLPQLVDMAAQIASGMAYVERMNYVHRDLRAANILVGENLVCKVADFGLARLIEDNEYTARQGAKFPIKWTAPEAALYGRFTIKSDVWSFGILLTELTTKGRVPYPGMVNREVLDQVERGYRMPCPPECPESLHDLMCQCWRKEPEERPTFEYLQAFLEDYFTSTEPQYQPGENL
Vascular endothelial growth factor receptor 2, sequence (P35968 whole entry): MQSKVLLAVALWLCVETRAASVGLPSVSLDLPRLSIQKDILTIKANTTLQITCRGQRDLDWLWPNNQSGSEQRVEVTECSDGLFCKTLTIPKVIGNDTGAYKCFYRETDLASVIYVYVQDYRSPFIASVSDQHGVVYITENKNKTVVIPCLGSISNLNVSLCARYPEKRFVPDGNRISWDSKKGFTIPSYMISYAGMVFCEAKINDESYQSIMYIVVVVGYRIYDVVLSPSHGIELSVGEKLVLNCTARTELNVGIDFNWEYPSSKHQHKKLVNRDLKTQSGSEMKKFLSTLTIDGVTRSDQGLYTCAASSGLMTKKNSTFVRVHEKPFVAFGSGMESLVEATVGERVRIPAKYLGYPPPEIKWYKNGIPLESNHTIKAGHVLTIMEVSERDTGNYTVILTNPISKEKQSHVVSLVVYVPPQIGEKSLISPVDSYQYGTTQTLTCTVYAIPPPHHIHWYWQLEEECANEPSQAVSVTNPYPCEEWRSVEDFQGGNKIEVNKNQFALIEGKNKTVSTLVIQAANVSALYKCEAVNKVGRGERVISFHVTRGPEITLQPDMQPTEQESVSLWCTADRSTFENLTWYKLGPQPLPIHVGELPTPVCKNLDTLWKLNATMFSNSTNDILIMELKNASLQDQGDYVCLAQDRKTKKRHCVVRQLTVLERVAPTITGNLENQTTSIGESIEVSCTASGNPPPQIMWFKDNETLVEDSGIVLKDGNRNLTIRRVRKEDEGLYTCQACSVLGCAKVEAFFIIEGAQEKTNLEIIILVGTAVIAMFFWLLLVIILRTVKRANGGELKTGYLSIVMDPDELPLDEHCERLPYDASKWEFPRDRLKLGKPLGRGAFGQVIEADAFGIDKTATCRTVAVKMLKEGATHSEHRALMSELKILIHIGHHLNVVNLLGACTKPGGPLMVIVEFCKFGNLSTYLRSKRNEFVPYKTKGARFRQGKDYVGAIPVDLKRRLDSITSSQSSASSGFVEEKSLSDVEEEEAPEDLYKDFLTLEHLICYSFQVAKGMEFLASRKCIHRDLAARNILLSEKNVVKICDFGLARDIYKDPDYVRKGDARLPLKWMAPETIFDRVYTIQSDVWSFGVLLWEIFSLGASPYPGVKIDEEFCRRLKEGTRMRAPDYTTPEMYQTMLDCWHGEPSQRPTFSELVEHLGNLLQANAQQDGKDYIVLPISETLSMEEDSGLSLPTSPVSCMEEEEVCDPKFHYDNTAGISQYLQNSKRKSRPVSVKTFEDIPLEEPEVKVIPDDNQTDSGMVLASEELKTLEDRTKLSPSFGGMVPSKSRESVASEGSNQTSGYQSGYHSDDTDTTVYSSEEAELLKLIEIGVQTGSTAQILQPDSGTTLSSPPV

On to `Cc1[nH]nc2c1N=C(c1ccccc1F)c1ccccc1N2`, for which the results for the concentration for half-maximal inhibition (IC50) in data set [1] and in data set [2] were 400 nM and 64 nM, respectively.

For `Nc1n[nH]c2nc(-c3cccs3)cc(C(F)(F)F)c12`, the half-inhibitory concentration (IC50) is 6000 nM in data set [1], 2000 nM in data set [2], 10000 nM in data set [3] and above 30000 nM in data set [4].

Turning to `CC(=O)Nc1ccc2c(c1)C(c1ccccc1Cl)=Nc1c[nH]nc1N2`, the half-maximal inhibitory concentration (IC50) in data set [5] worked out at 460 nM; in data set [1], 700 nM; in data set [2], 38 nM; in data set [6], 180 nM; in data set [7], 930 nM; in data set [8], 33 nM. Moreover, the concentration for half-maximal inhibition (IC50) worked out at 45 nM in data set [9]; 23 nM in data set [10]; 726 nM in [11]; 550 nM in [12]; 793 nM in data set [13]; 794 nM in data set [14].

Take `Cc1[nH]nc2c1N=C(c1ccccc1)c1cc(F)ccc1N2`: the 50% inhibitory concentration (IC50) came to 2200 nM in [1] and 93 nM in [2].

Turning to `Cc1[nH]nc2c1N=C(c1ccccc1)c1ccccc1N2`, the values for the IC50 in [1] and in [2] were 1500 nM and 115 nM, respectively.

Take `Nc1ccc2c(c1)C(c1ccccc1Cl)=Nc1c[nH]nc1N2`: the IC50 in [5] was 1020 nM; in data set [1], 500 nM; in [2], 88 nM; in [6] it was 150 nM; in [7] it was 1840 nM; in data set [8], 34 nM. The IC50 in data set [9] is 50 nM; in data set [10] it was 15 nM; in [11], 989 nM; in data set [12], 1070 nM; in data set [13], 310 nM; in [14], 950 nM. In addition, the inhibition in vivo at 3.125 mg/kg in data set [15] came out at 93%. The inhibition in vivo at 1.56 mg/kg in data set [16] turned out to be 70%. Besides, the inhibition entry in [17], in [18], in data set [19] and in data set [20] was “Active” throughout. For the same compound, the Activity entry in data set [21] is “Non-toxic”; in data set [22], “Non-toxic”; in [23], 9%.

For `O=[N+]([O-])c1ccc2c(c1)C(c1ccccc1Cl)=Nc1c(n[nH]c1CCc1ccccc1)N2`, the half-maximal inhibitory concentration (IC50) in data set [1] was 15000 nM; in [2] it was 5000 nM.

In the case of `O=[N+]([O-])c1ccc2c(c1)C(c1ccccc1Cl)=Nc1c(n[nH]c1-c1ccc[nH]1)N2`, the half-inhibitory concentration (IC50) in [1] came out at 5300 nM; in data set [2], 20 nM.

Regarding `Cc1[nH]nc2c1N=C(c1ccccc1F)c1cc(F)ccc1N2`, the IC50 in [1] amounted to 700 nM; in data set [2], 40 nM.

As for `N#Cc1ccc2c(c1)C(c1ccccc1F)=Nc1c[nH]nc1N2`, the half-maximal inhibitory concentration (IC50) in [1] worked out at 110 nM; in data set [2], 16 nM; in data set [6], 1200 nM; in [7], 5400 nM; in [8] it was 39 nM; in data set [9] it was 67 nM. In addition, the IC50 amounted to 51 nM in data set [10], 10900 nM in data set [11], 139 nM in data set [24] and 520 nM in data set [25].

As to `O=[N+]([O-])c1ccc2c(c1)C(c1ccccc1Cl)=Nc1c(n[nH]c1CO)N2`, the IC50 in [1] turned out to be 240 nM; in data set [2], 238 nM.

As to `NC(=O)c1[nH]nc2c1N=C(c1ccccc1Cl)c1cc([N+](=O)[O-])ccc1N2`, it took 258 nM to reach half-maximal inhibition in [2] (IC50).

Consider `O=[N+]([O-])c1ccc2c(c1)C(c1ccccc1Cl)=Nc1c(n[nH]c1-c1ccncc1)N2`, for which the IC50 was found to be 12000 nM in data set [1] and 50 nM in data set [2].

Turning to `Cc1[nH]nc2c1N=C(c1ccccc1Cl)c1cc([N+](=O)[O-])ccc1N2`, the IC50 is 160 nM in data set [1]; 35 nM in data set [2]; 6900 nM in data set [6]; above 60000 nM in data set [7]; 72 nM in [8]; 100 nM in data set [9]. Besides, the half-maximal inhibitory concentration (IC50) is 83 nM in [10] and above 10000 nM in [11].

Regarding `O=[N+]([O-])c1ccc2c(c1)C(c1ccccc1Cl)=Nc1c(n[nH]c1C(F)(F)F)N2`, it took 232 nM to reach half-maximal inhibition in [2] (IC50).

Consider `O=[N+]([O-])c1ccc2c(c1)C(c1ccccc1Cl)=Nc1c(n[nH]c1-c1cccnc1)N2`, for which the IC50 in [1] came to 26000 nM; in data set [2], 300 nM.

`O=[N+]([O-])c1ccc2c(c1)C(c1ccccc1Cl)=Nc1c(n[nH]c1-c1ccccc1)N2`: the half-maximal inhibitory concentration (IC50) was found to be 18000 nM in data set [1] and 210 nM in [2].

`O=[N+]([O-])c1ccc2c(c1)C(c1ccccc1Cl)=Nc1c[nH]nc1N2`: the concentration for half-maximal inhibition (IC50) in data set [1] stood at 6000 nM; in data set [2], 70 nM; in [3] it was 500 nM; in [4] it was 10000 nM.

With `Cc1[nH]nc2c1N=C(c1ccccc1Cl)c1ccccc1N2`, the IC50 is 3800 nM in data set [1] and 105 nM in data set [2].

On to `CC(C)c1[nH]nc2c1N=C(c1ccccc1Cl)c1cc([N+](=O)[O-])ccc1N2`, for which the concentration for half-maximal inhibition (IC50) in data set [1] was 640 nM; in [2], 10 nM.

For orientation: IC50 means the concentration needed to halve the response being measured. A lower IC50 goes with greater potency in that assay. One may read the inhibition in vivo as the relative decrease from the control value, in per cent.
